Source: publication PMC6466550 (ACS Medicinal Chemistry Letters, 2019)

System: FOPFlash reporter
Experiment: Wnt reporter assay, FOPFlash negative control
Format: cell-based
Settings: 293T cells, 50 mM LiCl, 24 h, luciferase
Outline: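 293T cells transfected with the FOPFlash plasmid, whose TCF/LEF binding sites are mutated. This plasmid served as a negative control for the TOPFlash reporter, which carries eight TCF/LEF binding-site repeats. Wnt signalling was activated with the GSK3beta inhibitor LiCl. Cells were exposed to increasing concentrations of test compound, and reporter activity was then measured.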

CCOC(=O)c1ccc(NS(=O)(=O)c2ccc(Br)cc2)cc1 [Compound 17]
Effect on activity of FOP reporter: failed to prevent
